WT yeast gro inh = growth inhibition of WT yeast, mitochondrial fusion screen; mitochondrial fusion phenotypic screen, WT strain; inhibition, % at 10 µM; hit rate 2.1% among 190,000; in the data active = inhibition above about 58%; tested in S. cerevisiae
14-3-3 Bad inh = disrupts binding of bovine 14-3-3 zeta to phospho-Bad peptide | P63103 | TR-FRET 14-3-3zeta/Dy647-pBad peptide displacement, 1 h | inhibition, % at 21.7 µM | hit rate 0.71% among 220,000 | AID 781;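 active = inhibition above about 70%, limit read from the data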;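 also: 0% = full 14-3-3 plus peptide FRET controls and 100% = background without 14-3-3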
RBBP9 inhibitor = human RBBP9 hydrolase inhibition; O75884; recombinant RBBP9, FP-Rh probe fluorescence polarization; inhibition, % at 7.94 µM; hit rate 0.2% among 220,000;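 active = inhibition above the campaign mean of all tested compounds plus 3 SD, cut at about 14% in these data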;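 also: plate controls were DMSO wells with RBBP9 for no effect and wells lacking RBBP9 protein for full effect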
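Measured by: FP readout at 525/598 nm; material: recombinant human RBBP9; also added: Serine-hydrolase probe FP-Rh, 375 nM pre-mixing; medium: Tris buffer pH 8.0, NaCl, Pluronic; replication: one well per compound; doses: one concentration, 7.94 µM nominal, 0.794% DMSO; timing: preincubation 30 min plus labeling 45 min at 25 °C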
KCC2 mod = modulators of human KCC2 chloride dependent transport | Q9H2X9 | KCC2 cells, thallium flux FluoZin-2 fluorescence | B-score of Tl+ flux slope (higher = more flux/activation; lower = inhibition) at 10 µM | hit rate 2.2% among 190,000;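 active = thallium flux slope and its plate-corrected score both differing from the plate sample mean at a set confidence after two filtering rounds, in either direction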;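 also: slope of fluorescence scaled to starting intensity during 10 to 20 s after thallium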
Target sequence (Q9H2X9 whole entry, looked up): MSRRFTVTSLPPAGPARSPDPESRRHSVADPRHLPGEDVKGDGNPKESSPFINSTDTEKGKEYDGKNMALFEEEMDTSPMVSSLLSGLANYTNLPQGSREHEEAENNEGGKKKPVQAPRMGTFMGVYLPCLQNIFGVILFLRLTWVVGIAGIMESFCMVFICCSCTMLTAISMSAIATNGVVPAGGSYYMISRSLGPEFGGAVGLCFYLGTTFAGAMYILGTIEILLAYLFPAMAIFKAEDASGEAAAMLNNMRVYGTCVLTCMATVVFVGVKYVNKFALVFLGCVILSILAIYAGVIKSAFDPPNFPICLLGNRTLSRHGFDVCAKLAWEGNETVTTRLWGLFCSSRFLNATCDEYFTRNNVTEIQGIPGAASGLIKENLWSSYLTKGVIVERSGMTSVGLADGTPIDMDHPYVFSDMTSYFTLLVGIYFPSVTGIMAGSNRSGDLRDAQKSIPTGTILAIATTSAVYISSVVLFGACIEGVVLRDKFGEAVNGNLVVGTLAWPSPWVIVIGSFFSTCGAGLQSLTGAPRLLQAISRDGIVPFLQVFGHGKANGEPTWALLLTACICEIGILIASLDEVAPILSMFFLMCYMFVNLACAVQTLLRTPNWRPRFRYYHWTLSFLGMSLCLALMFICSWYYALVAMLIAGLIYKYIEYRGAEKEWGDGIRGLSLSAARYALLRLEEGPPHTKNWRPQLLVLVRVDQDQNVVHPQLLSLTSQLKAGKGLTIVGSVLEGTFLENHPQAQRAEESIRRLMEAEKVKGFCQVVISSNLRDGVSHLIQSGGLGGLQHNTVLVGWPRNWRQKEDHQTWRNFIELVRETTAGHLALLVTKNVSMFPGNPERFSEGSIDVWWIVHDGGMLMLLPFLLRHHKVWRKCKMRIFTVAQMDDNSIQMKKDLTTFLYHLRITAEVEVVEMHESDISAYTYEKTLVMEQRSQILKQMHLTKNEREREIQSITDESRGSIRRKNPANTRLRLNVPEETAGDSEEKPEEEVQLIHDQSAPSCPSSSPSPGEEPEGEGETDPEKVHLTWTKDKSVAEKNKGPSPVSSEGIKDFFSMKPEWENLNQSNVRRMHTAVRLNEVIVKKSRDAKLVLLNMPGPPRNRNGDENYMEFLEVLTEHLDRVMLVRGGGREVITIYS
ROMK primary = human ROMK K+ channel modulation, primary screen. Tet-inducible ROMK, thallium flux fluorescence; actives lie on both sides. B-score at 10 µM. hit rate 2% among 130,000. P48048;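 active = signal ratio slope over the read window, or its plate-corrected B-score, at least 3 SD from the plate mean, either direction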;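 also: B-score of the F/F0 ratio slope over 7 to 12 s after thallium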
NCF1 inh = p47phox (human) inhibition. P14598. p47phox/p22phox peptide binding, fluorescence polarization, 2 h. inhibition, % at 24.7 µM. hit rate 0.53% among 220,000. AID 1274;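 active = inhibition above about 30%, limit read from the data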;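 also: 0% = p47phox with labelled peptide and 100% = labelled peptide alone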
ROMK retest = confirmation of human ROMK potassium channel modulators. AID 1917. shares compounds with ROMK primary. normalized thallium flux (F/F0 slope) at 10 µM. hit rate 54% among 3,000. ROMK thallium flux, fluorescence ratio; hits give low values;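 active = Flux at 10 µM at least 3 SD below or above vehicle control mean in one or both replicates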
* = called active by the depositor; i = inactive; ? = inconclusive; . = no result shown. Shown are actives, neighbours in structure and some others; about 5.8% of the full set was active somewhere.

SMILES	WT yeast gro inh	14-3-3 Bad inh	RBBP9 inhibitor	KCC2 mod	ROMK primary	NCF1 inh	ROMK retest
N#CCC(=O)N/N=C/c1ccc(Cl)cc1	.	-5	0	0.2	0.025	2	.
O=C(NCc1ccccc1)c1ncn[nH]1	.	0	1	-0.14	.	-9	.
COc1ccc(S(=O)(=O)N2CCCCC2)cc1C(C)C	13	-1	-4	-0.21	.	7	0.053*
O=C(NCC(=O)N(c1cccnc1)C(C(=O)NC1CCCC1)c1ccc(F)cc1)c1ccco1 (stereo not drawn)	-9	-13	-7	-0.26	0.087	4	.
CC/C(=N/Nc1cccc(C)c1)c1cnnc(SC)n1	2	1	-3	0.016	-4.1*	-5	?
O=C(Nc1cccc([N+](=O)[O-])c1)c1ccncc1	7	6	-10	-0.18	.	-7	.
CCOC(=O)c1nc2c(ccc3ccccc32)cc1C	.	-3	-8	-0.17	.	-10	.
O=C(O)c1cccc2c1C(=O)c1ccccc1C2=O	-15	-7	-2	-0.64	-2.4*	4	0.087
CC1CN(C2=Nc3cccc4cccc2c34)CC(C)O1 (stereo not drawn)	8	8	1	-1.6	-1.8*	-3	0.063*
CSc1nc2[nH]c3c(c2c2nnnn12)CCCC3	17	-5	11	-0.35	.	-14	0.072
Cc1cc(/C=N/N2CCN(C)CC2)c(C)n1-c1ccc(Cl)cc1	.	3	-3	1	.	-17	.
Cc1cc(C)c2[nH]c(O)c(N=NC(=S)NCC3CCCO3)c2c1 (stereo not drawn)	-6	17	-2	0.85	0.19	3	.
CC(OC(=O)c1ccncc1)C(=O)Nc1cc(S(=O)(=O)N2CCCCC2)ccc1Cl (stereo not drawn)	6	1	3	-0.024	-4.8*	-14	0.068*
Cc1ccc(S(=O)(=O)NC(=O)NCc2ccc3c(c2)OCO3)cc1	-1	-1	-2	0.069	1.5	-10	0.074
CC1(C)C2CC=C(/C=N/NC(=S)Nc3cccnc3)C1C2 (stereo not drawn)	15	-15	-10	1.3	-3.1*	-5	0.078
Cc1cccn2c(Nc3ccccc3)c(-c3ccccn3)nc12	75	-11	-10	-0.35	0.26	21	.
CNC(=O)c1nnsc1S(=O)(=O)c1ccc(Cl)cc1	69*	-9	-14	-0.43	-5.6*	2	0.053*
CN(C)c1ccc(/C=C/C#N)cc1	.	2	8	-0.08	0.59	-8	.
Fc1ccc(NC(=S)NCCN2CCOCC2)c(F)c1F	0	-5	-1	-0.56	-0.83	-5	.
Cc1ccc(OCCCCNC2CCCC(C)C2C)c(C)c1 (stereo not drawn)	63*	48	10	0.4	.	-9	0.053*
O=C(O)c1ccc2c(c1)N(Cc1ccc(F)cc1)C(=O)c1ccccc1S2	-11	-8	-7	-2.8	0.81	-2	.
CC1=C(C#N)C(NC(=O)c2cccc(Cl)c2)(C(F)(F)F)C(=O)N1 (stereo not drawn)	7	20	-2	0.026	0.93	-9	.
CCCCN(C)C(=O)C1CCN(Cc2ccc(OCc3ccccc3)cc2)CC1	-4	51	0	0.78	-4.4*	1	0.061*
CCn1c(C(=O)N2CCC(C(=O)N3CCN(c4ccccn4)CC3)CC2)cc2sccc21	5	15	-4	-0.81	.	2	0.075
COc1ccc(Cl)cc1NC(=O)c1c(-c2ccccc2)noc1C	-3	7	3	1.7	0.37	-16	.
SMILES	WT yeast gro inh	14-3-3 Bad inh	RBBP9 inhibitor	KCC2 mod	ROMK primary	NCF1 inh	ROMK retest
CCOP(=O)(OCC)C(Nc1ccc(F)cc1)c1ccccc1 (stereo not drawn)	.	-2	-4	-0.14	-0.22	-4	.
CCNC(=S)N/N=C(\C)c1ccco1	-6	-6	0	0.59	-0.98	7	.
Cc1cc(C)c2c(N)c(C(=O)N3CCc4ccccc4C3)sc2n1	2	-27	6	-2.2	0.37	1	.
CS/C(Nc1cc(Cl)ccc1Cl)=C(/C#N)C(=O)c1ccco1	.	13	-8	.	.	-6	0.051*
CC1(C)Cc2c(C#N)c(N3CCN(C(=O)c4ccccc4Cl)CC3)nc(-c3ccco3)c2CS1	9	4	-6	0.99	-1.8*	-32	0.089
CCOC(=O)c1c(NC(=O)CSc2nc3ccccc3o2)sc(C(C)=O)c1C	-6	-25	-5	.	-3.3*	-90	0.059*
O=S(=O)(Nc1ccccn1)c1ccc(Cl)c2ccccc12	-12	-20	-4	-0.051	0.075	0	.
O=C(NCCc1ccccc1)c1ncn[nH]1	0	-7	-12	0.85	.	-6	.
COc1ccc(N(C)S(=O)(=O)c2cccc(C(=O)N(C)Cc3ccc(C)o3)c2)cc1	2	-10	-8	-2.4	0.52	-22	.
Cc1cc2nnc(SCC(=O)Nc3cccc(S(=O)(=O)N4CCOCC4)c3)n2c2ccccc12	-21	-5	-3	-3	.	-1	0.082
COc1ccc(CNc2nc3ccccc3n2C)c(OC)c1	-2	-7	-2	0.085	-7.6*	-14	0.077
Cc1ccc(C(=O)C(c2ccccc2)N2Cc3ccccc3C2=N)cc1 (stereo not drawn)	70*	10	-6	-0.8	-3*	-15	0.054*
O=C(O)CC1(CC(=O)Nc2ccc(Cl)cc2C(=O)c2ccccc2)CCCC1	.	-13	2	-0.7	.	-7	.
COc1cccc(NC(=S)NCCN2CCOCC2)c1	-11	-12	-9	0.35	-0.098	-14	.
Cc1ccc(C)c(Nc2c([N+](=O)[O-])c(=O)oc3ccccc23)c1	.	3	-4	-3.5	.	-5	.
Cc1cc(C(C)(C)C)cc(S(=O)(=O)Nc2cccc(C(=O)O)c2)c1C	17	5	5	.	4.7*	-20	0.079
Cc1ccc(-n2ncc(C(=O)Nc3cc(Cl)cc(Cl)c3)c2C2CCNCC2)cc1C	18	-3	-6	-1.2	-6.1*	-7	0.048*
COc1ccc(C2=CC(=O)OC3(CCCCC3)O2)cc1	9	-9	3	0.86	-2.4*	13	0.062*
O=C1C2CCCN2C(=O)N1CCCCN1CCN(CCO)CC1 (stereo not drawn)	-2	28	-9	0.17	0.59	0	.
O=C(Nc1cccc(N=Cc2cc(Cl)cc(Br)c2O)c1)c1ccco1	-3	-2	-8	0.95	4.1*	14	0.11*
CCCCN(C)S(=O)(=O)c1ccc(C(=O)Nc2nnc(-c3ccco3)o2)cc1	11	-20	-10	2.8	3.2*	-13	0.091
O=C(NCCC(c1ccccc1)c1ccccc1)c1cccs1	39	-5	-3	-1.4	-0.17	-22	.
CCN1C(=O)S/C(=C/c2c(OCc3ccc(C(=O)O)cc3)ccc3ccccc23)C1=O	73*	1	-1	-2.1	3.9*	-34	0.091
